From ChEMBL document CHEMBL4371040, “Triazolopyrimidine and triazolopyridine scaffolds as TDP2 inhibitors” (Bioorg Med Chem Lett, 2019)
Values belong to the compound of their own block, whether it stands above or below them.

Key:
[1] = Permeability of the compound at 10 uM after 5 hrs by PAMPA; type: ADME; conditions: read-out: permeability
How it was run: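 Parallel artificial membrane permeability assay reported as effective permeability Pe (10−6 cm/s). Pe > 1.5 is taken as high permeability.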

[2] = Solubility of the compound in pH 7.4 Tris HCl buffer; type: physicochemical
[3] = Solubility of the compound in DMSO; type: physicochemical
[4] = biological target: T1, Tyrosyl-DNA phosphodiesterase 2 (Homo sapiens, UniProt O95551); assay: Inhibition of recombinant human TDP2 using T5PNP as substrate preincubated for 10 mins followed by substrate addition and measured after 30 mins
T1 sequence (O95551 whole entry): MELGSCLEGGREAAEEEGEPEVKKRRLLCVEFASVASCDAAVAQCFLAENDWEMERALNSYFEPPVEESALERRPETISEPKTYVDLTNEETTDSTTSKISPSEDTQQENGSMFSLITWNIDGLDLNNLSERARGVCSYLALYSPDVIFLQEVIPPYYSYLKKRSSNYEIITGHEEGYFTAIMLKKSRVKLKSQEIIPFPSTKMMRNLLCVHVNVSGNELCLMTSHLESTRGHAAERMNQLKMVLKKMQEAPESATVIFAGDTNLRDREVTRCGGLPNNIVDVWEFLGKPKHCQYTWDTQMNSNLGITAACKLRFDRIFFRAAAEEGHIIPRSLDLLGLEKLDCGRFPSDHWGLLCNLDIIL

[5] = tested on: HeLa; assay: Cytotoxicity against human HeLa cells after 72 hrs by MTT assay; type: cell-based
How it was run: (§1)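 Compounds tested at 50 μM and 100 μM to give CC50. Two independent experiments were run, each in triplicate.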

[6] = tested on: HepG2; assay: Cytotoxicity against human HepG2 cells after 72 hrs by MTT assay; type: cell-based; conditions: hepg2, 72 h; how it was run: as §1

Compound: O=C(Nc1nc2nc(-c3ccccc3)ccn2n1)c1cccc([N+](=O)[O-])c1
Papp at 5 h, 10 µM [1]: 0.16 ×10⁻⁶ cm/s
solubility [2]: Soluble
solubility [3]: Soluble

Compound: O=C(Nc1nc2nc(-c3ccccc3)ccn2n1)c1cccc(Br)c1
solubility [3]: Insoluble

Compound: N#Cc1cccc(C(=O)Nc2nc3nc(-c4ccccc4)ccn3n2)c1
solubility [3]: Insoluble

Compound: NC1=CC(N)=C2C=CC(=O)N=C2C1=O
Papp at 5 h, 10 µM [1]: 0.095 ×10⁻⁶ cm/s
IC50 [4]: 1.7 µM

Compound: O=C(Nc1nc2cc(-c3ccccc3)ccn2n1)c1cccc(Cl)c1
Papp at 5 h, 10 µM [1]: 0.9 ×10⁻⁶ cm/s
CC50 [5]: > 100 µM
CC50 [6]: > 100 µM

Compound: O=C(Nc1nc2cc(-c3cccnc3)ccn2n1)c1cccc(Cl)c1
Papp at 5 h, 10 µM [1]: 6.3 ×10⁻⁶ cm/s
CC50 [5]: > 100 µM
CC50 [6]: > 100 µM

Compound: O=C(Nc1nc2cc(-c3ccccc3)ccn2n1)c1cccc([N+](=O)[O-])c1
Papp at 5 h, 10 µM [1]: 0.15 ×10⁻⁶ cm/s

Now from value to compound:

solubility [3]: Insoluble
Compound: O=C(Nc1nc2nc(-c3ccccc3)ccn2n1)c1ccccc1

solubility [3]: Insoluble
Compound: O=C(Nc1nc2nc(-c3ccccc3)ccn2n1)c1cccc(C(F)(F)F)c1

solubility [3]: Insoluble
Compound: O=C(Nc1nc2nc(-c3ccccc3)ccn2n1)c1ccc([N+](=O)[O-])cc1
